In ChEMBL document CHEMBL1124606, “Benzo- and pyrido-1,4-oxazepin-5-ones and -thiones: synthesis and structure-activity relationships of a new series of H1 antihistamines” (1989):

Experiments:
Cavia porcellus [1] = test: Histamine induced lethality, at 60-min pretreatment time when 3 mg/kg compound was administered perorally in guinea pigs; format: functional; conditions: route oral
Cavia porcellus [2] = test: Histamine induced lethality, at 60-min pretreatment time when 30 mg/kg compound was administered perorally in guinea pigs; format: functional; conditions: route oral
Cavia porcellus [3] = test: Histamine induced lethality, at 60-min pretreatment time when 1 mg/kg compound was administered perorally in guinea pigs; format: functional; conditions: route oral
Cavia porcellus [4] = test: Histamine induced lethality, at 60-min pretreatment time when 0.3 mg/kg compound was administered perorally in guinea pigs; format: functional; conditions: route oral
[5] = target: Histamine H1 receptor (Cavia porcellus) (UniProt P31389); test: Histamine induced lethality, at 60-min pretreatment time of 0.1 mg/kg p.o. in guinea pigs.; format: functional, organism-based; design: dose 0.1 mg/kg; conditions: at 0.1 mg/kg
Cavia porcellus [6] = species on record: Cavia porcellus; test: Effective dose that protects guinea pigs against histamine induced lethality, at 1 hour pretreatment time; format: functional
In short: (§1)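 Survival at 24 h after challenge was scored as protection. Groups of 5–10 animals per treatment; ED50 was calculated by the Litchfield–Wilcoxon method or by computer probit analysis.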

Cavia porcellus [7] = test: Histamine induced lethality, at 30-min pretreatment time when 30 mg/kg compound was administered intra peritoneally in guinea pigs; format: functional
Felis catus [8] = test: The compound dose required for 50% block of H1 histamine activity, when administarted intra venously in cats; format: functional
In short: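 Cats given test compound iv (0.001-20 mg/kg), with blood pressure recorded continuously. Histamine 0.5 μg/kg iv was given to induce hypotension, before and 5, 10 and 20 min after each dose. The antihistaminic dose was the one inhibiting the histamine response by >50%. Values are mean ± SD over the number of experiments per compound.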

Felis catus [9] = test: The compound dose required to elicit marked cortical slowing and spindling, when administarted intra venously in cats; format: functional
In short: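 Cats given test compound iv (0.001-20 mg/kg), with spontaneous EEG inspected after each dose for cortical slowing, synchrony and spindle-type activity. The sedative dose was the one producing marked slowing and spindling (synchrony). Values are mean ± SD over the number of experiments per compound.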

Cavia porcellus [10] = species on record: Cavia porcellus; test: Effective dose that protects guinea pigs against histamine induced lethality at 6 hours pretreatment time; format: functional; in short: as §1
[11] = target: Histamine H1 receptor (Cavia porcellus) (UniProt P31389); test: Histamine induced lethality, at 30-min pretreatment time of 3 mg/kg i.p. in guinea pigs.; format: functional, organism-based; design: dose 3 mg/kg; conditions: at 3 mg/kg

Chain of Histamine H1 receptor (Cavia porcellus) (P31389 whole entry): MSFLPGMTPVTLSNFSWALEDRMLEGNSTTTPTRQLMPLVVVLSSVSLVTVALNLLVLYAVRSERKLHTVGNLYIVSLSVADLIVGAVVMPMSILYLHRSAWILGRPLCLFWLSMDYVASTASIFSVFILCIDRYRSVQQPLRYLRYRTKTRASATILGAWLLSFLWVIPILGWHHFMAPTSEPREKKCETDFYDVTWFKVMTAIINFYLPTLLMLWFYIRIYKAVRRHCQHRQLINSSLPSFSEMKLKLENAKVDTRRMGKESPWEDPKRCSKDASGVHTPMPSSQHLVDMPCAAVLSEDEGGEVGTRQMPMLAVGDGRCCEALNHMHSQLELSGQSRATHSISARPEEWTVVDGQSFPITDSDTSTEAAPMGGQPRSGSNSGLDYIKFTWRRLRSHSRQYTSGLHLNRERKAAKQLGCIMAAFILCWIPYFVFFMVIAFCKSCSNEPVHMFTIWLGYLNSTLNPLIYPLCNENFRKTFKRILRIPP

Row | Compound | survival at 3 mg/kg (Cavia porcellus [1]) [%] | survival at 1 mg/kg (Cavia porcellus [3]) [%] | survival at 30 mg/kg (Cavia porcellus [7]) [%] | further results
1 | CN(C)CCC1CN(C)C(=S)c2cc(C(F)(F)F)ccc2O1 (centres undefined) | 33 |  |  | survival at 30 mg/kg (Cavia porcellus [2]): 100%
2 | CN(C)CCC1CNC(=O)c2cccnc2O1 (centres undefined) | 67 | 0 |  | 
3 | CN1CC(CCN2CCCC2)Oc2ncccc2C1=S (centres undefined) | 80 |  |  | survival at 30 mg/kg (Cavia porcellus [2]): 67%
4 | CN1CC(CCN2CCC2)Oc2ccc(Cl)cc2C1=S (centres undefined) |  |  |  | survival at 0.3 mg/kg (Cavia porcellus [4]): 100%; Survival [5]: 40%; ED50 (Cavia porcellus [6]): 0.12 mg/kg
5 | CN(C)CCCOc1ncccc1C(=S)N(C)C |  |  | 0 | 
6 | CN(C)CCOC(c1ccccc1)c1ccccc1 [DIPHENHYDRAMINE] | 67 | 33 |  | Dose (Felis catus [8]): 0.75 mg/kg; Dose (Felis catus [9]): 0.6 mg/kg; ED50 (Cavia porcellus [10]): 38 mg/kg; ED50 (Cavia porcellus [6]): 2.8 mg/kg
7 | CN1CC(CCN2CCOCC2)Oc2ncccc2C1=S (centres undefined) |  |  | 100 | Survival [11]: 0%
8 | CN(C)CCC1CN(C)C(=O)c2cnc3ccccc3c2O1 (centres undefined) |  |  | 33 | 
9 | CCCCN(CCCC)CCC1CN(C)C(=S)c2cccnc2O1 (centres undefined) |  |  | 100 | Survival [11]: 33%
10 | CN(C)CCC1CN(C)C(=O)c2c(Cl)cncc2O1 (centres undefined) |  |  | 0 | 
11 | O=C1c2ccccc2OC(CCN2CCOCC2)CN1Cc1ccccc1 (centres undefined) |  |  | 0 | 
12 | CN1CC(CCN2CCCCC2)Oc2ncccc2C1=S (centres undefined) |  |  | 100 | Survival [11]: 0%
13 | CN(C)CCC1CN(C)C(=O)c2cc(Cl)ccc2O1 (centres undefined) | 40 | 33 |  | survival at 0.3 mg/kg (Cavia porcellus [4]): 0%
14 | CN1CC(CCNC2CC2)Oc2ncccc2C1=S (centres undefined) |  |  | 0 | 
15 | CN(C)CCC1CN(C)C(=S)c2cc(-c3ccccc3)cnc2O1 (centres undefined) | 100 | 100 |  | survival at 0.3 mg/kg (Cavia porcellus [4]): 0%
16 | CN1CC(CCN2CCOCC2)Oc2ccccc2C1=S (centres undefined) |  |  | 50 | 
17 | Cc1nc2c(cc1Cl)C(=S)N(C)CC(CCN1CCC1)O2 (centres undefined) |  |  |  | survival at 0.3 mg/kg (Cavia porcellus [4]): 67%; Survival [5]: 67%
18 | CN(C)CCC1CN(C)C(=S)c2cc(Cl)ccc2O1 (centres undefined) | 100 | 33 |  | Dose (Felis catus [9]): 10 mg/kg
19 | CNCCC1CN(C)C(=S)c2cccnc2O1 (centres undefined) | 0 |  |  | Dose (Felis catus [9]): >20 mg/kg; survival at 30 mg/kg (Cavia porcellus [2]): 100%
20 | COc1ccc(CN(C)CCC2CN(C)C(=S)c3cccnc3O2)cc1 (centres undefined) | 67 | 0 |  | 

Row | Compound | survival at 3 mg/kg (Cavia porcellus [1]) [%] | survival at 1 mg/kg (Cavia porcellus [3]) [%] | survival at 30 mg/kg (Cavia porcellus [7]) [%] | further results
21 | CN(CCC1CN(C)C(=S)c2cccnc2O1)Cc1ccc(C(C)(C)C)cc1 (centres undefined) | 100 | 40 |  | survival at 0.3 mg/kg (Cavia porcellus [4]): 0%
22 | CN(C)CCOc1ncccc1C(=S)N(C)C |  |  | 0 | 
23 | CN(C)CCC1CN(C)C(=O)c2ccccc2O1 (centres undefined) |  |  | 62 | 
24 | CN(C)CCC1CN(C)C(=O)c2cnc3cc(C(F)(F)F)ccc3c2O1 (centres undefined) |  |  | 100 | Survival [11]: 0%
25 | CC(CN(C)C)C1CN(C)C(=S)c2cccnc2O1 (centres undefined) |  |  | 100 | Survival [11]: 0%
26 | COc1ccc2c(c1)C(=S)N(C)CC(CCN(C)C)O2 (centres undefined) | 0 |  |  | survival at 30 mg/kg (Cavia porcellus [2]): 100%
27 | S=C1c2ccccc2OC(CCN2CCOCC2)CN1Cc1ccccc1 (centres undefined) |  |  | 0 | 
28 | CN(C)CCC1CN(C)C(=O)c2cc(Cl)cnc2O1 (centres undefined) |  | 100 |  | survival at 0.3 mg/kg (Cavia porcellus [4]): 33%; ED50 (Cavia porcellus [10]): 28 mg/kg; ED50 (Cavia porcellus [6]): 0.3 mg/kg
29 | Cc1ccc2c(n1)OC(CCN(C)C)CN(C)C2=S (centres undefined) |  |  |  | survival at 0.3 mg/kg (Cavia porcellus [4]): 100%; ED50 (Cavia porcellus [10]): > 2 mg/kg; Survival [5]: 80%; ED50 (Cavia porcellus [6]): 0.06 mg/kg
30 | CN1CC(CCN2CC=CC2)Oc2ncccc2C1=S (centres undefined) | 100 | 0 |  | 
31 | CN(CCC1CN(C)C(=S)c2cccnc2O1)Cc1ccccc1 (centres undefined) | 100 | 0 |  | 
32 | CN(C)CCC1CN(C)C(=S)c2cc(F)ccc2O1 (centres undefined) | 100 | 20 |  | survival at 0.3 mg/kg (Cavia porcellus [4]): 0%
33 | COc1ccc(CCN(C)CCC2CN(C)C(=S)c3cccnc3O2)cc1 (centres undefined) | 33 |  |  | survival at 30 mg/kg (Cavia porcellus [2]): 100%
34 | CN(C)CCC1(C)CN(C)C(=O)c2cccnc2O1 (centres undefined) | 67 |  |  | survival at 0.3 mg/kg (Cavia porcellus [4]): 67%; ED50 (Cavia porcellus [6]): 0.45 mg/kg
35 | CN(C)CCCC1CN(C)C(=O)c2cccnc2O1 (centres undefined) |  |  | 100 | Survival [11]: 0%
36 | CN1CC(CCNC2CCC2)Oc2ncccc2C1=S (centres undefined) |  |  | 0 | 
37 | CN1CC(CCN)Oc2ncccc2C1=S (centres undefined) |  |  |  | survival at 30 mg/kg (Cavia porcellus [2]): 0%
38 | CN(C)CCC1CN=C(S)c2cccnc2O1 (centres undefined) | 100 | 33 |  | survival at 0.3 mg/kg (Cavia porcellus [4]): 0%
39 | CN(C)CCCC1CN(C)C(=S)c2cccnc2O1 (centres undefined) |  |  | 100 | Survival [11]: 33%
